# Source: article PMC3702173 (Circulation research, 2013)
# Entries after “also recorded” stand apart in the source; their conditions may differ.
# How the values were obtained:
# [1] = tested on: murine monocytes (ICAM-1 or VCAM-1 binding); type: cell-based, mouse; settings: PMA 50ng/ml, MCP-1 50ng/ml, CRAMP 1µg/ml; ICAM-1-Fc or VCAM-1-Fc; n=5
# Outline: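 Mouse peripheral leukocytes exposed to PMA (50ng/ml), MCP-1 (50ng/ml) or CRAMP (1µg/ml) with ICAM-1-Fc or VCAM-1-Fc plus anti-Fc antibody; monocyte subsets gated by CD45, CD11b, CD115 and Gr1 staining; ligand binding read by flow cytometry; n=5.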
# [2] = tested on: classical CD14^++CD16^− monocytes; type: cell-based, human; settings: for Monocyte adhesion to P-selectin/ICAM-1 or P-selectin/VCAM-1: substance coimmobilized, LL37/MCP1 n=8, mLL37 n=3
# HUVEC = experiment: Transendothelial transport; type: cell-based, human; settings: for Effect on transendothelial LL37 transportation: pretreatment of HUVEC with inhibitor or enzyme
# [3] = tested on: activated CD11b and VLA4 (β1- and β2-integrins) on monocytes; experiment: Integrin activation; type: cell-based, human; settings: LL37 1µg/ml; for Integrin activation on non-classical CD14^+CD16^++ monocytes: MCP-1 50ng/ml, Online Figure V
# non-classical monocytes = settings: mouse cremaster muscle in vivo
# Outline: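 Cx3cr1egfp/WT mice, either with intact white cell count or made neutropenic with 1A8 (50µg i.p., 12h before), got TNF (50ng, 12h) intrascrotally. Anti-Ly6C (1µg i.v.) separated subsets, with non-classical monocytes GFP+ only. Cremaster adhesion was quantified by intravital microscopy; n=6.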
# classical monocytes = experiment: Classical monocyte accumulation in peritoneum upon stimulation with TNF; type: in vivo, mouse; settings: CRAMP-deficient mice, local application of CRAMP, unpublished data
# [4] = tested on: classical monocytes (Ly6C^+); type: in vivo, mouse
# [5] = tested on: endothelium (baso-apical transport of CRAMP); type: in vivo, mouse; settings: n=4
# Outline: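 Neutropenic Darc−/− mice (1A8, 50µg/mouse i.p., 8h before stimuli) were injected intrascrotally with TNF (50ng, 4h) plus CRAMP (1µg). Fluorescent beads conjugated with anti-CRAMP antibody were then injected, and immobilised luminal beads were counted by intravital microscopy; n=4.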
# DARC = experiment: Interaction of DARC and LL37; type: binding; settings: Online Figure IV
# neutrophils = settings: ref [24]; cited from earlier work
# P2X7 [6] = experiment: Surface plasmon resonance, receptor proteoliposomes on immobilized LL37; type: binding; settings: LL37 immobilized on CM4 chip; receptor-containing proteoliposomes; not shown
# FPR2 = settings: ref [6]; cited from earlier work
# [7] = tested on: endothelial adhesion molecules on HUVEC; experiment: Expression of endothelial adhesion molecules on HUVEC; type: cell-based, human; settings: treatment of HUVEC with LL37
# [8] = tested on: human non-classical CD14^+CD16^++ monocytes; type: cell-based; settings: LL37 (1µg) deposited 15 min prior to perfusion; TNF-activated HUVEC; n=6
# Outline: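 Human non-classical CD14+CD16++ monocytes perfused in a flow chamber over HUVEC monolayers activated with TNF (20ng, 12h); LL37 (1µg) deposited on the monolayer 15 min before perfusion; adherent cells counted; n=6.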
# monocytes = settings: ref [40]; cited from earlier work
# P2X7 [9] = settings: LPS-primed monocytes; via P2X7; ref [41]; cited from earlier work
# [10] = tested on: various T-cells, smooth muscle cells, and epithelial cells; settings: ref [44], [45]; cited from earlier work
molecule,measurement,setting,value
"CCCCCCCCCCCCCC(=O)O[C@@H]1[C@@H](C)[C@@]2(O)[C@@H](C=C(CO)C[C@]3(O)C(=O)C(C)=C[C@@H]23)[C@@H]2C(C)(C)[C@]12OC(C)=O [PMA, phorbol-12-myristate-13-acetate, reference compound]",ICAM-1 and VCAM-1 binding to classical monocytes,[1],increased binding of ICAM-1 or VCAM-1
"Cc1ccc2c(c1)C1(CCN(CCc3nc(-c4ccccc4)oc3C)CC1)OC(=O)N2 [RS504393, reference compound]",Effect on MCP1-mediated monocyte adhesion,"[2]; RS504393 1µM, P-selectin/ICAM-1 or P-selectin/VCAM-1, n=8",blocked
O=C(Nc1ccc([N+](=O)[O-])cc1O)Nc1ccccc1Br [SB225002],Effect on transendothelial LL37 transportation,HUVEC; n=6,did not impact on transendothelial LL37 transportation
COc1cc2c(c(OC)c1OC)-c1ccc(OC)c(=O)cc1[C@@H](NC(C)=O)CC2 [colchicine],Effect on transendothelial LL37 transportation,HUVEC; n=6,abrogated
C=C1[C@@H](C)[C@H]2[C@H](Cc3ccccc3)NC(=O)[C@]23OC(=O)/C=C/[C@H](O)CCC[C@@H](C)C/C=C/[C@H]3[C@@H]1O [cytochalasin B],Effect on transendothelial LL37 transportation,HUVEC; n=6,abrogated
CCCCC[C@@H](O)[C@H]1C(=O)O[C@H](C)[C@@H](O)/C=C/C=C/C=C/C=C/C=C(\C)[C@@H](O)C[C@H](O)C[C@H](O)C[C@H](O)C[C@H](O)C[C@H](O)C[C@@H]1O [filipin],Effect on transendothelial LL37 transportation,HUVEC; n=6,clear-cut decreases of LL37 transcytosis
"CCCCOc1ccc(C(=O)NN2C(=O)c3ccccc3NC2c2ccc(O)cc2)cc1 (stereo not shown) [quin-C7, reference compound]",Effect on LL37-induced integrin activation,"[3]; quin-C7 1µM, U73122 100nM, classical monocytes, n=4",fully abrogated integrin activation induced by LL37
Cc1ccc(C(=O)Nc2ccc(S(=O)(=O)O)c3cc(S(=O)(=O)O)cc(S(=O)(=O)O)c23)cc1NC(=O)c1cccc(NC(=O)Nc2cccc(C(=O)Nc3cc(C(=O)Nc4ccc(S(=O)(=O)O)c5cc(S(=O)(=O)O)cc(S(=O)(=O)O)c45)ccc3C)c2)c1 [suramin],Effect on transendothelial LL37 transportation,HUVEC; n=6,did not impact on transendothelial LL37 transportation
CRAMP,"Adhesion of non-classical monocytes, mouse cremaster",non-classical monocytes,not of non-classical monocytes
same,Accumulation of classical monocytes into peritoneum,classical monocytes,rescued by local application of CRAMP
same,ICAM-1 and VCAM-1 binding to classical monocytes,[1],increased binding of ICAM-1 or VCAM-1; also recorded: enhances ICAM-1 and VCAM-1 binding to classical monocytes
same,Adhesion of classical monocytes in Cramp^−/− mice,"[4]; Cramp^−/− mice, intrascrotal TNF with CRAMP 1µg vs TNF alone, n=5",restored the defect in Cramp^−/− mice; also recorded: restores adhesion of classical monocytes
same,"Adhesion of classical monocytes, overall statement, mouse cremaster",[4]; mouse cremaster muscle in vivo,induce adhesion of classical monocytes
same,Adhesion of classical monocytes in Fpr1^−/− mice,"[4]; neutropenic Fpr1^−/− mice, TNF and CRAMP 1µg, n=6",resulted in increased adhesion in Fpr1^−/− mice
same,Adhesion of classical monocytes in Fpr2^−/− mice,"[4]; neutropenic Fpr2^−/− mice, TNF and CRAMP 1µg, n=6",this response was not observed in Fpr2^−/− mice
same,Transportation of CRAMP across endothelium in Darc^−/− mice,"[5]; neutropenic Darc^−/− mice, TNF 50ng, 4h, and CRAMP 1µg intrascrotal",maintained in Darc^−/− mice
same,Luminal CRAMP in WT mice,"[5]; neutropenic WT mice, TNF 50ng and CRAMP 1µg intrascrotal",luminal CRAMP was detected 4h after intrascrotal CRAMP injection
LL37: human cathelicidin; linear peptide; FITC-labelled form used in transport experiment,Interaction with DARC,DARC,could not detect an interaction between DARC and LL37
same,Integrin activation on non-classical CD14^+CD16^++ monocytes,[3],not on non-classical CD14^+CD16^++ monocytes
same,Apoptotic cell death in neutrophils,neutrophils,inhibit apoptotic cell death in neutrophils
same,Binding to P2X7,P2X7 [6],no interaction with LL37
same,Transendothelial LL37 transportation at 4°C,"HUVEC; 4 °C, n=6",abrogated at 4 °C
same,Time until LL37 accumulation on HUVEC surface,"HUVEC; time course, antibody-stained surface-bound LL37",≥ 2 h
same,Effect of serum on direct chemotactic activity,FPR2,not affected by serum
same,Effect on expression of endothelial adhesion molecules,[7],did not impact on expression of endothelial adhesion molecules
same,"Adhesion of non-classical monocytes, in vitro flow chamber",[8],not of non-classical monocytes
same,Production and release of IL8,monocytes,induces the production and release of IL8 from monocytes
same,Monocyte adhesion to P-selectin/ICAM-1 or P-selectin/VCAM-1,[2],strongly enhanced monocyte adhesion
same,Processing and release of IL-1 β,P2X7 [9],induced processing and release of the potent cytokine IL-1 β
same,Apoptosis,[10],"promotes apoptosis in various T-cells, smooth muscle cells, and epithelial cells"
"MCP1: classical chemokine, CCR2 ligand (CCL2/MCP-1)",Integrin activation on non-classical CD14^+CD16^++ monocytes,[3],not on non-classical CD14^+CD16^++ monocytes
same,Monocyte adhesion to P-selectin/ICAM-1 or P-selectin/VCAM-1,[2],strongly enhanced monocyte adhesion
same,ICAM-1 and VCAM-1 binding to classical monocytes,[1],increased binding of ICAM-1 or VCAM-1
boc-PLPLP,Effect on transendothelial LL37 transportation,HUVEC; n=6,did not impact on transendothelial LL37 transportation
